Compounds with a hit are over-represented: about 5.1% of the library has one in this group of screens.
STAT3 act – IL-6 driven STAT3 reporter potentiators, primary screen, U3A cells, luciferase, luminescence, MLSCN library | IL-6 STAT3-luciferase reporter; 100% = signal with IL-6 EC80 alone | activation (% of control), % at 5.6 µM | hit rate 0.91% among 190,000 | AID 871, 2007;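 active = activation above the screen-wide mean of compound activation plus 3 SD, cut at about 130% in these data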;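 also: 0% = background luminescence of wells with medium and substrate only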
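Material: STAT1-lacking human U3A cells, STAT3 luciferase reporter | Benchmarks: IL-6-only wells as 100% reference | Probe or stimulus: IL-6 (33 ng/mL) | Timing: Compound 1 h, then IL-6 6 h at 37 °C | Detection: Luminescence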
APP 5'UTR act – activators of APP 5'UTR luciferase reporter, primary screen, SH-SY5Y cells; SH-SY5Y APP 5'UTR luciferase reporter, luminescence; zero percent = DMSO vehicle wells; activation, % at 2 µM; hit rate 1% among 190,000;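 active = activation above a set limit, based on mean plus 3 SD of controls, cut at about 140% in these data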
NF-kB expr up – activators of NF-kB expression in neurons, primary screen, cell-based, HTS; human neuronal cells, NF-kB reporter expression; hits give high values; fold change at 12.5 µM; hit rate 1.6% among 190,000; AID 1239, 2008; in the data active = fold change above about 3.3
STAT1 blocker – STAT1 signaling inhibitors, primary screen, cell-based, HTS, luciferase reporter. NIH 3T3 STAT1-luciferase reporter, IFN-gamma, luminescence. inhibition, % at 5.5 µM. hit rate 0.35% among 200,000. AID 920, 2007;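 active = inhibition above a set limit, the mean inhibition across all tested compounds plus 3 SD, cut at about 34% in these data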;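 also: 0% = IFN-gamma with DMSO and 100% = IFN-gamma with 300 µM nifuroxazide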
STAT3 blocker – IL-6 driven STAT3 reporter inhibitors, primary screen, U3A cells, luciferase, luminescence, MLSCN library. IL-6 STAT3-luciferase reporter; host cell line lacks STAT1. inhibition, % at 5.5 µM. hit rate 0.89% among 190,000;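 active = inhibition above the mean inhibition across all screened compounds plus 3 SD, cut at about 44% in these data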;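 also: 0% = DMSO only wells and 100% = 100 µM nifuroxazide control wells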
STAT1 activator – STAT1 signaling activators, primary screen, cell-based, HTS, luciferase reporter; AID 932, 2007; NIH 3T3 STAT1-luciferase reporter, IFN-gamma, luminescence; 100% = IFN-gamma alone, no compound; hit rate 2.6% among 200,000; activation (% of control), % at 5.5 µM;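 active = activation above the screen-wide mean activation plus 3 SD, cut at about 130% in these data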;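 also: raw ratio to IFN-gamma control signal so 100% means no change and 0% no light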
* hit, by the source's call; x = no result shown.

SMILES	STAT3 act	APP 5'UTR act	NF-kB expr up	STAT1 blocker	STAT3 blocker	STAT1 activator
Cc1ccc(C(=O)N/N=C2\CCc3ccccc32)c(C)c1	105	127	5.7*	-54	-2	149*
Cc1cccc(NC(=O)c2cnc3n(c2=O)CCS3)c1	101	-20	2.9	-34	2	132*
Cc1ccc(CSCc2nc3ccccc3[nH]2)cc1	98	16	1.4	-4	11	102
Cn1cc(/C=N\NC(=O)c2cccs2)c2ccccc21	95	30	1.9	-31	11	129*
O=C(Oc1c(CN2CCOCC2)cc(Cl)c2cccnc12)c1ccc(F)cc1	85	-37	7.6*	6	22	98
NNC(=O)c1ccc(COc2ccccc2)cc1	92	-2	1.2	0	14	100
CC(=O)Nc1ccc(N=Cc2c(O)c(C(=O)Nc3ccccc3)cc3ccccc23)cc1	145*	7	1.1	11	-46	89
COc1cccc(C2c3[nH]c4ccccc4c3CCN2Cc2cccn2-c2ncccn2)c1 (stereo unspecified)	133*	9	1	-1	-31	101
Cc1nnc(SCc2nc3ccccc3s2)n1N	141*	91	1.6	-37	-50	134*
O=C(Nc1cccnc1)c1sc2cccc(F)c2c1Cl	113	83	0.85	-40	-10	133*
Cc1c(C#N)c(O)n(CCO)c(=O)c1N=Nc1ccc(S(N)(=O)=O)cc1	101	14	1	4	10	95
COc1ccc(/C=N/Nc2nnc(-c3ncc[nH]3)c3ccccc23)cc1	74	65	0.94	-47	33	142*
O=C(Nc1ccc(SC(F)F)cc1)c1ccc(F)cc1	84	107	4.7*	-39	20	137*
Cc1cc(C(=O)CN2C(=O)c3cccc(N)c3C2=O)c(C)n1Cc1cccs1	134*	x	2.8	-51	-43	147*
Cc1ccc(-c2nnc(-c3cccs3)o2)cc1	77	140*	5.5*	-28	29	127
COc1ccc(C(C(=O)Nc2ccc(C(C)C)cc2)N(C)C(=O)c2ccc(=O)[nH]c2)cc1 (stereo unspecified)	98	6	1	-2	4	101
O=C1N/C(=C/c2ccc(N3CCOCC3)o2)C(=O)N1c1ccccc1	90	-54	6.2*	0	15	100
Cc1ccc(-n2nnnc2SCn2nnc3ccccc3c2=O)cc1	108	57	2.2	-7	-5	107
CN(C)C(=S)N=Nc1[nH]c2ccccc2c1O	152*	-12	0.26	-88	-57	176*
O=C(N/N=C/c1ccsc1)c1ccccn1	106	36	2.2	-31	-6	128
O=C(c1ccccc1)c1cc(-c2ccccc2)on1	70	184*	2	20	38	81
CC(=O)N1CCCc2cc(S(=O)(=O)Nc3ccc4c(c3)OCO4)ccc21	x	x	1	x	x	x
N/C(=N\OC(=O)c1ccc2c(c1)OCO2)c1cccnc1	91	118	3.5*	12	12	87
COc1ccc(NC(=O)C=C(C)C)cc1Cl	93	153*	4.7*	-27	11	125
O=C(O/N=C/c1ccc2c(c1)OCO2)c1ccccc1Cl	98	7	3.7*	-4	4	103
SMILES	STAT3 act	APP 5'UTR act	NF-kB expr up	STAT1 blocker	STAT3 blocker	STAT1 activator
COc1cc(NC(=O)/C=C/c2ccccc2[N+](=O)[O-])cc(OC)c1	105	8	1	-13	-7	112
COc1cccc(OCC(=O)Nc2ccccc2-c2ccccc2)c1	91	-1	1	5	14	94
Cc1ccc(Nc2nc(N)nc(CSc3ncccn3)n2)cc1	110	104	5.4*	-33	-12	130*
Cc1nc2ccccc2nc1OCc1ccccc1	90	16	1.3	0	8	100
Cc1cccc(/C=C\c2nc3ccccc3c(=O)[nH]2)c1	67	158*	1.2	-47	39	144*
N/C(=N/OC(=O)c1ccccc1Cl)c1nonc1N	92	19	4.9*	-11	13	110
C=CCNc1nc2c(c(=O)n(C)c(=O)n2C)n1CC(=C)C	x	-8	x	x	x	x
O=C(CNS(=O)(=O)c1ccccc1)Nc1cccc([N+](=O)[O-])c1	104	20	0.93	-1	3	100
CC(C)(C)c1ccc(OCCCC(=O)N2CCOCC2)cc1	118	15	1.5	-36	-16	132*
O=S(=O)(/C=C/c1ccccc1)N1CCN(c2nc(-c3cccnc3)nc3ccccc23)CC1	114	2	0.65	4	-6	97
COc1ccc(S(=O)(=O)N2CCNC(=O)C2)cc1Br	101	17	1	4	0	97
CN1C2C=C3C(C#N)=C(N)C(C#N)(C#N)[C@@H](c4cccs4)C3C1CC2 (stereo partly specified)	100	-3	4.4*	-4	2	103
CC(C)C(NC(=O)c1ccco1)C(=O)OCC(=O)Nc1ccc(C(N)=O)cc1 (stereo unspecified)	92	-17	1.1	0	16	99
Cc1ccc(-c2cc(C(=O)N3CCN(C(=O)c4ccco4)CC3)no2)cc1	97	8	0.96	-2	6	106
COc1ccc(NC(=O)Nc2cccs2)cc1Cl	98	75	1.6	-34	13	130*
Cc1ccc(NNS(=O)(=O)c2ccc(C)cc2)cc1	135*	17	1.1	3	-36	98
O=C(O)c1cccc(NC(=S)N/N=C/c2cccc(O)c2)c1	51	-11	1.5	43*	60*	59
COc1ccc(CN2CCC(CO)(Cc3ccccc3C(F)(F)F)CC2)c(F)c1	104	-7	0.9	0	7	99
COC(=O)c1c(NC(=O)COC(=O)CNC(=O)C2CCCCC2)sc(C)c1C	95	1	1.2	-2	7	101
O=C(CCSc1ccccn1)Nc1ccc(Br)cc1	103	65	3.4*	-45	-1	140*
COCCN=C1NN=C(c2cc(C)n(CC3CCCO3)c2C)CS1 (stereo unspecified)	95	6	0.52	3	10	96
CC(=O)Nc1c(C(=O)O)[nH]c2ccccc12	120	9	1.1	-1	-20	101
COc1ccc(-c2noc(COc3ccc4c(c3)OCO4)n2)cc1	102	-11	1.3	-2	2	105
O=C(COc1ccc2c(c1)CCC2)N1CCc2ccccc21	106	93	2.7	-37	3	134*
Cc1ccc(NC(=O)/C=C/c2cccs2)c([N+](=O)[O-])c1	98	173*	7*	-51	13	146*
CC(NC(=O)Cn1c(NCCO)nc2ccccc21)C1CC2CCC1C2 (stereo unspecified)	100	1	1.3	-39	3	134*
